Laboratory results reported in the M2OR odorant receptor database.

Legend:
Settings in all cases: stereoisomer not certain
[1] = target: OR2T2 (Homo sapiens) (UniProt Q6IF00)
Method in brief: (§1)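 Each receptor–molecule pair is labelled responsive or non-responsive (inactive) according to whether the original authors judged the measured signal statistically different from baseline. The data were taken from the main text and supplementary material of published papers and checked for typos and inconsistencies. Assay methods differed by source, with transient luciferase assays in mammalian cell lines being common.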

[2] = target: OR2T27 (Homo sapiens) (UniProt Q8NH04)
Chain of OR2T27 (Homo sapiens) (Q8NH04 whole entry): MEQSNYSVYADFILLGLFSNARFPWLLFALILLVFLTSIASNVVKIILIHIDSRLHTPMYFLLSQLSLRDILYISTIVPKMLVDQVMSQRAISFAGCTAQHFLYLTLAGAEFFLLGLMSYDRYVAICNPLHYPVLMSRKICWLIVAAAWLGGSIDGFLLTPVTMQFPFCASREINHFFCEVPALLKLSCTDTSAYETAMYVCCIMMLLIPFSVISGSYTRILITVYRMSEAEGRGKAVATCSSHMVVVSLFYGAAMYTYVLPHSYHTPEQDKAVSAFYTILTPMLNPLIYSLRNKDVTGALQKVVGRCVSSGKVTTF
Method in brief: as §1

[3] = target: OR2T29 (Homo sapiens) (UniProt Q8NH02)
Chain of OR2T29 (Homo sapiens) (Q8NH02 whole entry): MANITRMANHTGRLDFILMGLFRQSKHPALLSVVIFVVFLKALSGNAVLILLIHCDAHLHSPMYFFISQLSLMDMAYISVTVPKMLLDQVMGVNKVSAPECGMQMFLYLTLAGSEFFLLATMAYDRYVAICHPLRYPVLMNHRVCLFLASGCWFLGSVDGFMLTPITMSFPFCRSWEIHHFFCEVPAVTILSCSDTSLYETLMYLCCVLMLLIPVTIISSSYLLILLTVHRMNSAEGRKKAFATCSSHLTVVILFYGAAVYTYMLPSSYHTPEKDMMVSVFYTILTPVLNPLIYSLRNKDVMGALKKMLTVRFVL
Method in brief: as §1

[4] = target: OR2T3 (Homo sapiens) (UniProt Q8NH03)
Chain of OR2T3 (Homo sapiens) (Q8NH03 whole entry): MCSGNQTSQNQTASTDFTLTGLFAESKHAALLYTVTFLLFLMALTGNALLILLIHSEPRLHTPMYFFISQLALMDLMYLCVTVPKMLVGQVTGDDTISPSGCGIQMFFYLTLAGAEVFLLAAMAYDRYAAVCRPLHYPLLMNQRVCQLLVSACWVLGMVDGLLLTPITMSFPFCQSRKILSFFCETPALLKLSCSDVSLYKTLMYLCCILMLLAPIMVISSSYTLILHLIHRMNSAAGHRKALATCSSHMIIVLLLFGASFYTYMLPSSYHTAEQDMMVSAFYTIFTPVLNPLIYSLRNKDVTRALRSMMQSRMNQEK
Method in brief: as §1

[5] = target: OR2T33 (Homo sapiens) (UniProt Q8NG76)
Chain of OR2T33 (Homo sapiens) (Q8NG76 whole entry): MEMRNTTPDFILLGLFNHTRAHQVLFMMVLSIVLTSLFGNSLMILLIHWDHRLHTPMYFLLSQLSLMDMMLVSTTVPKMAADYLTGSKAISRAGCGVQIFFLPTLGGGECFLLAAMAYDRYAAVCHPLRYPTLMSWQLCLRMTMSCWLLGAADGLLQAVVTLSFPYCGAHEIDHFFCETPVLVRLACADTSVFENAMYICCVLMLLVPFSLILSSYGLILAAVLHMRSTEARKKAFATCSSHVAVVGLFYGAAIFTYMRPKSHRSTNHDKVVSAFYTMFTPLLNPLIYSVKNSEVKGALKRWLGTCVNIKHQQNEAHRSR
Method in brief: as §1

[6] = target: OR2T35 (Homo sapiens) (UniProt Q8NGX2)
Chain of OR2T35 (Homo sapiens) (Q8NGX2 whole entry): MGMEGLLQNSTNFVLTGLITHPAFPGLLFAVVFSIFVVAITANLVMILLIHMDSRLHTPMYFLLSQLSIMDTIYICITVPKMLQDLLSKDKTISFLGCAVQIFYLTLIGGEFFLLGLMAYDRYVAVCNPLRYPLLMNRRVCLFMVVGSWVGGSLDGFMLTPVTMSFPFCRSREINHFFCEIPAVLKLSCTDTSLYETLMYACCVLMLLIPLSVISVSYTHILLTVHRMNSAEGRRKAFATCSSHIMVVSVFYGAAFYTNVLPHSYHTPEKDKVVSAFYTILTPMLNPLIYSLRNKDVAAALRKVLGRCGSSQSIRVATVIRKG
Method in brief: as §1

[7] = target: OR2T5 (Homo sapiens) (UniProt Q6IEZ7)
Chain of OR2T5 (Homo sapiens) (Q6IEZ7 whole entry): as the sequence (Q8NH02 whole entry) above, with R13K, Q24R counted along it
Method in brief: as §1

[8] = target: OR2T6 (Homo sapiens) (UniProt Q8NHC8)
Chain of OR2T6 (Homo sapiens) (Q8NHC8 whole entry): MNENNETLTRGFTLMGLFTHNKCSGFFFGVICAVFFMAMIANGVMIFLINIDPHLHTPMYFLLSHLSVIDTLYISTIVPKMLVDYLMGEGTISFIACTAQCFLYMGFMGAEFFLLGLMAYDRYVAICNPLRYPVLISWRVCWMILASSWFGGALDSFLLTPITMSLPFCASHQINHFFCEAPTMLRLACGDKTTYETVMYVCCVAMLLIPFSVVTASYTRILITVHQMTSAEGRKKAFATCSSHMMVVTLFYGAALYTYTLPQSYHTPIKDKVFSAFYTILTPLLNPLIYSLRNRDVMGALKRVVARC
Method in brief: as §1

[9] = target: OR2T7 (Homo sapiens) (UniProt P0C7T2)
Chain of OR2T7 (Homo sapiens) (P0C7T2 whole entry): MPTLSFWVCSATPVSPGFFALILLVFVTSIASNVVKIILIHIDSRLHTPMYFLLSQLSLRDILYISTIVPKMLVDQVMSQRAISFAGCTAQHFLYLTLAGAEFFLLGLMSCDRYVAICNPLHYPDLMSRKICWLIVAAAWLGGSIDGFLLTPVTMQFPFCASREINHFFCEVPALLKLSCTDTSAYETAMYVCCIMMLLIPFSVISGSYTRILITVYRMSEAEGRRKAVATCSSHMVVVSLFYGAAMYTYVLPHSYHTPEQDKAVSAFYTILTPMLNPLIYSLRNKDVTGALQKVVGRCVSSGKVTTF
Method in brief: as §1

[10] = tested on: OR2T2 L104F L262Q
Method in brief: as §1

[11] = tested on: OR2T2 L104F
Chain of OR2T2 L104F (as listed by the source, stated change not applied): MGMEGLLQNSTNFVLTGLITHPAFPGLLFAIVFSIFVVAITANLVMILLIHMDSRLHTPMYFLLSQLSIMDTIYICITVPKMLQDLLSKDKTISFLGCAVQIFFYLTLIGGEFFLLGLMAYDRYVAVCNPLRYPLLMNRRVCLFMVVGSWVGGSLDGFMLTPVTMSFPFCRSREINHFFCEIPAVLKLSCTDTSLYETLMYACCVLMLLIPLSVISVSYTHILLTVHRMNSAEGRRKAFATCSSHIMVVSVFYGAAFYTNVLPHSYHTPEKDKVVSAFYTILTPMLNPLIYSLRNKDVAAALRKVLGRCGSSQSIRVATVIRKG
Method in brief: as §1

[12] = tested on: OR2T2 Q313H
Chain of OR2T2 Q313H (as listed by the source, stated change not applied): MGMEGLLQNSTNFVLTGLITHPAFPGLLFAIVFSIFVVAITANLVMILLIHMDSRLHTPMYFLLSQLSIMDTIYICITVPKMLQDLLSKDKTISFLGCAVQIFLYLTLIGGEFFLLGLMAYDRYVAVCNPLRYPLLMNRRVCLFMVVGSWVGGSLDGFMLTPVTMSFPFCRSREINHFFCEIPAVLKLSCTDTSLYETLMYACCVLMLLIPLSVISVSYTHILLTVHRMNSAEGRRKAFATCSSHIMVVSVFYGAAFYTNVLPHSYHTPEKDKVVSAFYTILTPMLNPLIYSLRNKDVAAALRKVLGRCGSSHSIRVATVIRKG
Method in brief: as §1

[13] = tested on: OR2T3 L256F
Chain of OR2T3 L256F (as listed by the source, stated change not applied): as the sequence (Q8NH03 whole entry) above, with L256F counted along it
Method in brief: as §1

[14] = tested on: OR2T3 R298C
Chain of OR2T3 R298C (as listed by the source, stated change not applied): as the sequence (Q8NH03 whole entry) above, with R298C counted along it
Method in brief: as §1

[15] = tested on: OR2T3 Y109H
Chain of OR2T3 Y109H (as listed by the source, stated change not applied): as the sequence (Q8NH03 whole entry) above, with Y109H counted along it
Method in brief: as §1

[16] = tested on: OR2T5 K13R K41M G45E
Method in brief: as §1

[17] = tested on: OR2T5 K13R L134F
Method in brief: as §1

[18] = tested on: OR2T6 C23G
Chain of OR2T6 C23G (as listed by the source, stated change not applied): as the sequence (Q8NHC8 whole entry) above, with C23G counted along it
Method in brief: as §1

Measured: odorant receptor agonist call

Chain of OR2T2 (Homo sapiens) (Q6IF00 whole entry): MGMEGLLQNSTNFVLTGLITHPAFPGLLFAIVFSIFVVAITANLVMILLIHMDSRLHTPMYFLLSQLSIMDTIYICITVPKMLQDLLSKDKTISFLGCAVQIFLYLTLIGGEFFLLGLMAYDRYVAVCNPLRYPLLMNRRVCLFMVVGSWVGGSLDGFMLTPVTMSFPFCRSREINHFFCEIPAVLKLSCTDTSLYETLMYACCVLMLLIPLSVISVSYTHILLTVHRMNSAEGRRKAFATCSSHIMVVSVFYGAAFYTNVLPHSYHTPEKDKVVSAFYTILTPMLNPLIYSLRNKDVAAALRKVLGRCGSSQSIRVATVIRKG

Cc1c([N+](=O)[O-])c(C)c([N+](=O)[O-])c(C(C)(C)C)c1[N+](=O)[O-]
inactive: [1] | [2] | [3] | [4] | [5] | [6] | [7] | [8] | [9]

C=CCOC(=O)Cc1ccccc1
not listed: [9]
inactive: all other assays above
